Laboratory results from ChEMBL document CHEMBL1153639, “A facile synthesis and antimycobacterial evaluation of novel spiro-pyrido-pyrrolizines and pyrrolidines” (2009).
Values after ≈ are worked out from the molar mass of the structure shown.

What follows are molecules tested on Mycobacterium tuberculosis (assay: Antimycobacterial against multidrug resistant Mycobacterium tuberculosis by agar dilution method).
Assay type: functional
Procedure, shortened: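 Strain was an MDR-TB clinical isolate resistant to isoniazid and rifampicin, among other drugs. MIC read by agar dilution, run in triplicate.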

Compound	MIC [µM]
CN1CCC(=O)[C@]2(C1)[C@@H](c1ccc(Cl)cc1Cl)[C@@H]1CCCN1[C@@]21C(=O)Nc2ccccc21	1.66 (≈ 0.781 µg/mL)
CN1CCC(=O)[C@]2(C1)[C@@H](c1ccc(Cl)cc1Cl)CN(C)[C@@]21C(=O)Nc2ccccc21	0.88 (≈ 0.391 µg/mL)
CN1CCC(=O)[C@]2(C1)[C@@H](c1ccccc1Cl)[C@@H]1CCCN1[C@@]21C(=O)Nc2ccccc21	3.58 (≈ 1.56 µg/mL)
CC[C@@H](CO)NCCN[C@@H](CC)CO [ETHAMBUTOL]	61.2 (≈ 12.5 µg/mL)
NNC(=O)c1ccncc1 [ISONIAZID]	11.4 (≈ 1.56 µg/mL)
NC(=O)c1cnccn1 [PYRAZINAMIDE]	406 (≈ 50 µg/mL)
